# Results published in ChEMBL document CHEMBL2040795, “Synthesis, biological evaluation, and structure-activity relationships of 2-[2-(benzoylamino)benzoylamino]benzoic acid analogues as inhibitors of adenovirus replication” (J Med Chem, 2012).
# What was measured:
# Human adenovirus 5 [1] = assay: Antiviral activity against Adenovirus type 5 F2853-5b infected in human A549 cells assessed as inhibition of viral replication at 5 uM after 24 hrs by RT-PCR analysis; type: functional; details: Human mastadenovirus C, A549, 24 h
# Outline: (§1)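 Ad5-infected A549 cells incubated with compound for 24 h. DNA was then extracted and newly synthesized viral DNA quantified by real-time PCR of the hexon gene, normalized to cellular RNaseP gene. […] EC50 determined for selected compounds.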
# Human adenovirus 5 [2] = assay: Antiviral activity against Adenovirus type 5 F2853-5b infected in human A549 cells assessed as inhibition of viral replication at 15 uM after 24 hrs by RT-PCR analysis; type: functional; details: Human mastadenovirus C, A549, 24 h; outline: as §1
# [3] = Cytotoxicity against human A549 cells assessed as viability at 30 uM after 24 hrs by XTT assay; type: cell-based; details: read-out: Activity
# Outline: (§2)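 About 15000 A549 cells per well were seeded the day before. Compound was added in DMEM with 0.75 g/L NaHCO3 and 20 mM HEPES, then incubated 24 h at 37 °C, 5% CO2. XTT was added 4 h before reading formazan absorbance at 450 nm. Values are percentage viable cells, with DMSO baseline toxicity subtracted (0.15% DMSO at 30 μM, 0.30% at 60 μM).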
# Human adenovirus 5 [4] = assay: Antiviral activity against Adenovirus type 5 F2853-5b infected in human A549 cells assessed as inhibition of viral replication after 24 hrs by RT-PCR analysis; type: functional, organism-based; details: Human mastadenovirus C, A549, 24 h; outline: as §1
# [5] = Cytotoxicity against human A549 cells assessed as viability at 60 uM after 24 hrs by XTT assay; type: cell-based; details: read-out: Activity; outline: as §2
# [6] = Aqueous solubility of the compound in water; type: physicochemical; details: buffer
# [7] = Chemical solubility of the compound in DMSO; type: physicochemical
SMILES,inhibition at 5 µM (Human adenovirus 5 [1]) [%],inhibition at 15 µM (Human adenovirus 5 [2]) [%],also measured
O=C(Cc1ccccc1)Nc1ccccc1C(=O)Nc1ccccc1C(=O)O,32,21,–
COc1ccc(C(=O)Nc2ccccc2C(=O)O)c(NC(=O)c2ccccc2F)c1,92,89,"viability at 24 h, 30 µM [3]: 92%; EC50 (Human adenovirus 5 [4]): 2300 nM; viability at 24 h, 60 µM [5]: 94%"
Cc1ccccc1C(=O)Nc1ccccc1C(=O)Nc1ccc(C(=O)O)cc1,0,20,–
O=C(Nc1ccccc1C(=O)Nc1ccccc1C(=O)O)c1ccccc1,89,91,"viability at 24 h, 30 µM [3]: 82%; viability at 24 h, 60 µM [5]: 83%"
O=C(Cc1ccccc1NC(=O)c1ccccc1)Nc1ccccc1C(=O)O,0,0,–
O=C(Nc1cc(F)c(F)cc1C(=O)Nc1ccccc1C(=O)O)c1ccccc1F,94,93,"viability at 24 h, 30 µM [3]: 96%; EC50 (Human adenovirus 5 [4]): 580 nM; viability at 24 h, 60 µM [5]: 96%"
Cc1ccc(C(=O)Nc2ccccc2C(=O)Nc2ccccc2C)cc1,0,12,–
Cc1ccc(C(=O)Nc2ccccc2C(=O)Nc2ccccc2C(=O)O)cc1,0,85,–
CCOC(=O)c1ccccc1NC(=O)c1cccc(NC(=O)c2ccccc2)c1,–,25,–
O=C(Nc1cccc(C(=O)Nc2ccccc2C(=O)O)c1)c1ccccc1,–,39,–
CCOC(=O)c1ccccc1NC(=O)c1ccc(NC(=O)c2ccccc2)cc1,–,15,–
COc1ccc(C(=O)Nc2ccccc2C(=O)Nc2ccccc2C(=O)O)cc1,0,67,–
O=C(Nc1ccccc1C(=O)Nc1ccccc1)c1ccccc1,–,18,–
O=C(Nc1ccccc1C(=O)Nc1ccc(Cl)cc1C(=O)O)c1ccccc1F,0,0,–
CCOC(=O)c1ccc(NC(=O)c2ccccc2NC(=O)c2ccccc2)cc1,–,8,–
O=C(Nc1ccccc1C(=O)Nc1ccccc1C(=O)O)c1ccccc1F,96,98,"viability at 24 h, 30 µM [3]: 85%; EC50 (Human adenovirus 5 [4]): 2300 nM; viability at 24 h, 60 µM [5]: 83%"
O=C(O)c1ccc(NC(=O)c2ccccc2NC(=O)c2ccccc2)cc1,–,8,–
Cc1ccccc1C(=O)Nc1cccc(C(=O)Nc2ccccc2C(=O)O)c1,5,7,–
CCOC(=O)c1ccccc1NC(=O)c1ccccc1NC(=O)c1ccccc1,–,–,solubility [6]: Insoluble; solubility [7]: Insoluble
COc1ccc(NC(=O)c2ccccc2F)c(C(=O)Nc2ccccc2C(=O)O)c1,91,97,"viability at 24 h, 30 µM [3]: 84%; EC50 (Human adenovirus 5 [4]): 1400 nM; viability at 24 h, 60 µM [5]: 84%"
O=C(Nc1ccc(Cl)cc1C(=O)Nc1ccccc1C(=O)O)c1ccccc1F,89,91,"viability at 24 h, 30 µM [3]: 91%; EC50 (Human adenovirus 5 [4]): 570 nM; viability at 24 h, 60 µM [5]: 88%"

SMILES,inhibition at 5 µM (Human adenovirus 5 [1]) [%],inhibition at 15 µM (Human adenovirus 5 [2]) [%],also measured
CCOC(=O)c1cccc(NC(=O)c2ccccc2NC(=O)c2ccccc2)c1,–,0,–
CS(=O)(=O)Nc1ccccc1C(=O)Nc1ccccc1C(=O)O,0,23,–
O=C(Nc1cc(Cl)ccc1C(=O)Nc1ccccc1C(=O)O)c1ccccc1F,57,78,–
O=C(O)c1cccc(NC(=O)c2ccccc2NC(=O)c2ccccc2)c1,–,8,–
COc1ccc(C(=O)O)c(NC(=O)c2ccccc2NC(=O)c2ccccc2F)c1,0,0,–
Cc1ccc(NC(=O)c2ccccc2NC(=O)c2ccccc2C(=O)O)cc1,0,0,–
O=C(O)Cc1ccccc1NC(=O)c1ccccc1NC(=O)c1ccccc1,0,0,–
COc1ccc(NC(=O)c2ccccc2NC(=O)c2ccccc2F)c(C(=O)O)c1,28,78,–
O=C(Nc1ccccc1C(=O)Nc1cc(F)c(F)cc1C(=O)O)c1ccccc1F,0,0,–
NC(=O)c1ccccc1NC(=O)c1cccc(NC(=O)c2ccccc2)c1,0,19,–
O=C(Nc1ccccc1C(=O)Nc1cc(Cl)ccc1C(=O)O)c1ccccc1F,0,61,–
Nc1ccn(C[C@@H](CO)OCP(=O)(O)O)c(=O)n1 [CIDOFOVIR],–,–,"viability at 24 h, 30 µM [3]: 100%; viability at 24 h, 60 µM [5]: 98%"
CC(C)(C)C(=O)Nc1ccccc1C(=O)Nc1ccccc1C(=O)O,45,52,–
O=C(O)c1ccccc1NC(=O)c1ccccc1NC(=O)C1CCCCC1,20,55,–
Cc1ccc(S(=O)(=O)Nc2ccccc2C(=O)Nc2ccccc2C(=O)O)cc1,2,8,–
O=C(O)CCC(=O)Nc1ccccc1C(=O)Nc1ccccc1C(=O)O,0,0,–
O=C(Nc1ccccc1C(=O)Nc1ccccc1C(=O)O)c1ccc(F)cc1,76,95,–
CC(=O)Nc1ccccc1C(=O)Nc1ccccc1C(=O)O,4,24,–
O=C(Nc1ccccc1C(=O)Nc1ccccc1C(=O)O)c1cccc(F)c1,41,–,–
O=C(Nc1ccc(C(=O)Nc2ccccc2C(=O)O)cc1)c1ccccc1,–,47,–
